In brackets after ≈: the same amount, converted by molar mass.
What was measured:
Format in all cases: functional
Staphylococcus aureus [1] = assay: Minimum inhibitory concentration was evaluated in vitro against Staphylococcus aureus UC 76
In short: (§1)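 Standard microtitration broth assay against a panel of 10 Gram-positive and Gram-negative organisms. MIC read in µg/mL and averaged over multiple experiments.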

Klebsiella pneumoniae = assay: Minimum inhibitory concentration was evaluated in vitro against Klebsiella pneumoniae MGH2; in short: as §1
Escherichia coli = assay: Antibacterial activity in vitro against Escherichia coli Vogel; in short: as §1
Enterococcus faecalis = assay: Minimum inhibitory concentration was evaluated in vitro against Enterococcus faecalis MGH-2; in short: as §1
Staphylococcus aureus [2] = assay: Minimum inhibitory concentration was evaluated in vitro against Staphylococcus aureus H 228; in short: as §1
Pseudomonas aeruginosa = assay: Minimum inhibitory concentration was evaluated in vitro against Pseudomonas aeruginosa UI-18; in short: as §1
Enterobacter cloacae = assay: Minimum inhibitory concentration in vitro against Enterobacter cloacae MA 2646
Streptococcus pyogenes [3] = assay: Compounds were evaluated in vivo for antibacterial activity for mouse protection against Streptococcus pyogenes C 203 after oral administration
Streptococcus pyogenes [4] = assay: Antibacterial activity measured as mouse protection against Streptococcus pyogenes C 203 after subcutaneous administration; conditions: for ED50: Streptococcus pyogenes, C 203, sc, read-out: PD50
Streptococcus pneumoniae = assay: Minimum inhibitory concentration was evaluated in vitro against Streptococcus pneumoniae SV-1; in short: as §1
Streptococcus pyogenes [5] = assay: Minimum inhibitory concentration was evaluated in vitro against Streptococcus pyogenes C 203; in short: as §1
Providencia rettgeri = assay: Minimum inhibitory concentration was evaluated in vitro against Providencia rettgeri M1771; in short: as §1
[6] = Staphylococcus aureus, read-out: MIC
[7] = Klebsiella pneumoniae, read-out: MIC
[8] = Escherichia coli, read-out: MIC
[9] = Enterococcus faecalis, read-out: MIC
[10] = Pseudomonas aeruginosa, read-out: MIC
[11] = Enterobacter cloacae, read-out: MIC
[12] = Streptococcus pneumoniae, read-out: MIC
[13] = Streptococcus pyogenes, read-out: MIC
[14] = Providencia rettgeri, read-out: MIC

MIC (Streptococcus pneumoniae; [12]) [µg/mL]	Compound	MIC (Staphylococcus aureus [1]; [6]) [µg/mL]	MIC (Klebsiella pneumoniae; [7]) [µg/mL]	MIC (Escherichia coli; [8]) [µg/mL]	MIC (Enterococcus faecalis; [9]) [µg/mL]	MIC (Staphylococcus aureus [2]; [6]) [µg/mL]	MIC (Pseudomonas aeruginosa; [10]) [µg/mL]	MIC (Enterobacter cloacae; [11]) [µg/mL]	MIC (Streptococcus pyogenes [5]; [13]) [µg/mL]	MIC (Providencia rettgeri; [14]) [µg/mL]	PD50 (Streptococcus pyogenes [3]) [mg/kg]	MIC (Streptococcus pneumoniae) [µg/mL]	also measured
0.8 (≈ 1.97 µM)	CN[C@@H](C)[C@H]1CCN(c2c(F)c(N)c3c(=O)c(C(=O)O)cn(C4CC4)c3c2F)C1	0.4 (≈ 0.984 µM)	0.8 (≈ 1.97 µM)	0.4 (≈ 0.984 µM)	1.6 (≈ 3.94 µM)	0.8 (≈ 1.97 µM)	3.1 (≈ 7.63 µM)	0.4 (≈ 0.984 µM)	1.6 (≈ 3.94 µM)	1.6 (≈ 3.94 µM)			
0.05 (≈ 0.129 µM)	CCN[C@H](C)[C@@H]1CCN(c2cc3c(cc2F)c(=O)c(C(=O)O)cn3C2CC2)C1	0.025 (≈ 0.0645 µM)	0.4 (≈ 1.03 µM)	0.2 (≈ 0.516 µM)	0.1 (≈ 0.258 µM)	0.1 (≈ 0.258 µM)	6.3 (≈ 16.3 µM)	0.2 (≈ 0.516 µM)	0.05 (≈ 0.129 µM)	0.8 (≈ 2.06 µM)			
	C[C@H](N)[C@H]1CCN(c2c(F)c(N)c3c(=O)c(C(=O)O)cn(C4CC4)c3c2F)C1 (stereo in doubt; 32F-S,R)										14	0.013 (≈ 0.0331 µM)	MIC (Staphylococcus aureus [1]): 0.006 µg/mL (≈ 0.0153 µM); MIC (Klebsiella pneumoniae): 0.1 µg/mL (≈ 0.255 µM); MIC (Escherichia coli): 0.05 µg/mL (≈ 0.127 µM); MIC (Enterococcus faecalis): 0.05 µg/mL (≈ 0.127 µM); MIC (Staphylococcus aureus [2]): 0.025 µg/mL (≈ 0.0637 µM); MIC (Pseudomonas aeruginosa): 0.8 µg/mL (≈ 2.04 µM); MIC (Enterobacter cloacae): 0.1 µg/mL (≈ 0.255 µM); PD50 (Streptococcus pyogenes [4]): 4 mg/kg; MIC (Streptococcus pyogenes [5]): 0.013 µg/mL (≈ 0.0331 µM); MIC (Providencia rettgeri): 0.2 µg/mL (≈ 0.51 µM)
0.4 (≈ 1.07 µM)	CN[C@@H](C)[C@H]1CCN(c2cc3c(cc2F)c(=O)c(C(=O)O)cn3C2CC2)C1	0.2 (≈ 0.536 µM)	0.8 (≈ 2.14 µM)	0.4 (≈ 1.07 µM)	0.8 (≈ 2.14 µM)	1.6 (≈ 4.28 µM)	6.3 (≈ 16.9 µM)	0.4 (≈ 1.07 µM)	0.4 (≈ 1.07 µM)	3.1 (≈ 8.3 µM)			
	CN[C@H](C)[C@H]1CCN(c2cc3c(cc2F)c(=O)c(C(=O)O)cn3C2CC2)C1	0.05 (≈ 0.134 µM)	0.4 (≈ 1.07 µM)	0.2 (≈ 0.536 µM)	0.2 (≈ 0.536 µM)	0.4 (≈ 1.07 µM)	3.1 (≈ 8.3 µM)	0.2 (≈ 0.536 µM)	0.1 (≈ 0.268 µM)	0.8 (≈ 2.14 µM)	82	0.2 (≈ 0.536 µM)	PD50 (Streptococcus pyogenes [4]): 7 mg/kg
	CCN[C@@H](C)[C@@H]1CCN(c2c(F)c(N)c3c(=O)c(C(=O)O)cn(C4CC4)c3c2F)C1 (stereo in doubt; 32H-S,S)			0.2 (≈ 0.476 µM)							13	0.05 (≈ 0.119 µM)	MIC (Staphylococcus aureus [1]): 0.05 µg/mL (≈ 0.119 µM); MIC (Klebsiella pneumoniae): 0.4 µg/mL (≈ 0.951 µM); MIC (Enterococcus faecalis): 0.2 µg/mL (≈ 0.476 µM); MIC (Staphylococcus aureus [2]): 0.1 µg/mL (≈ 0.238 µM); MIC (Pseudomonas aeruginosa): 3.1 µg/mL (≈ 7.37 µM); MIC (Enterobacter cloacae): 0.4 µg/mL (≈ 0.951 µM); PD50 (Streptococcus pyogenes [4]): 9 mg/kg; MIC (Streptococcus pyogenes [5]): 0.2 µg/mL (≈ 0.476 µM); MIC (Providencia rettgeri): 1.6 µg/mL (≈ 3.81 µM)
	CCN[C@H](C)[C@H]1CCN(c2cc3c(cc2F)c(=O)c(C(=O)O)cn3C2CC2)C1 (mixture of isomers; form 1)											0.2	MIC (Staphylococcus aureus [1]): 0.2 µg/mL; MIC (Klebsiella pneumoniae): 0.8 µg/mL; MIC (Escherichia coli): 0.4 µg/mL; MIC (Enterococcus faecalis): 0.4 µg/mL; MIC (Staphylococcus aureus [2]): 0.4 µg/mL; MIC (Pseudomonas aeruginosa): 6.3 µg/mL; MIC (Enterobacter cloacae): 0.4 µg/mL; MIC (Streptococcus pyogenes [5]): 0.2 µg/mL; MIC (Providencia rettgeri): 1.6 µg/mL
0.4 (≈ 1.03 µM)	CCN[C@@H](C)[C@H]1CCN(c2cc3c(cc2F)c(=O)c(C(=O)O)cn3C2CC2)C1	0.4 (≈ 1.03 µM)	0.8 (≈ 2.06 µM)	0.4 (≈ 1.03 µM)	0.8 (≈ 2.06 µM)	0.8 (≈ 2.06 µM)	12.5 (≈ 32.3 µM)	0.4 (≈ 1.03 µM)	0.4 (≈ 1.03 µM)	1.6 (≈ 4.13 µM)			

Compound	MIC (Streptococcus pneumoniae; [12]) [µg/mL]	MIC (Staphylococcus aureus [1]; [6]) [µg/mL]	MIC (Klebsiella pneumoniae; [7]) [µg/mL]	MIC (Escherichia coli; [8]) [µg/mL]	MIC (Enterococcus faecalis; [9]) [µg/mL]	MIC (Staphylococcus aureus [2]; [6]) [µg/mL]	MIC (Pseudomonas aeruginosa; [10]) [µg/mL]	MIC (Enterobacter cloacae; [11]) [µg/mL]	MIC (Streptococcus pyogenes [5]; [13]) [µg/mL]	MIC (Providencia rettgeri; [14]) [µg/mL]	PD50 (Streptococcus pyogenes [3]) [mg/kg]	MIC (Streptococcus pneumoniae) [µg/mL]	also measured
CCN[C@H](C)[C@@H]1CCN(c2nc3c(cc2F)c(=O)c(C(=O)O)cn3-c2ccc(F)cc2F)C1	0.2 (≈ 0.434 µM)	0.05 (≈ 0.109 µM)	1.6 (≈ 3.47 µM)	0.8 (≈ 1.74 µM)	0.4 (≈ 0.869 µM)	0.2 (≈ 0.434 µM)	3.1 (≈ 6.73 µM)	0.8 (≈ 1.74 µM)	0.2 (≈ 0.434 µM)	3.1 (≈ 6.73 µM)			ED50 (Streptococcus pyogenes [3]; Streptococcus pyogenes, C 203, po, read-out: PD50): 10 mg/kg; ED50 (Streptococcus pyogenes [4]): 6 mg/kg
COc1c(N2CC[C@@H]([C@H](C)N)C2)c(F)cc2c(=O)c(C(=O)O)cn(C3CC3)c12	0.025 (≈ 0.0642 µM)	0.013 (≈ 0.0334 µM)	0.4 (≈ 1.03 µM)	0.4 (≈ 1.03 µM)	0.05 (≈ 0.128 µM)	0.05 (≈ 0.128 µM)	1.6 (≈ 4.11 µM)	0.8 (≈ 2.05 µM)	0.025 (≈ 0.0642 µM)	0.4 (≈ 1.03 µM)			ED50 (Streptococcus pyogenes [4]): 6 mg/kg
CCNC(C)C1CCN(c2cc3c(c(N)c2F)c(=O)c(C(=O)O)cn3C2CC2)C1 (racemic)	0.013 (≈ 0.0323 µM)	0.025 (≈ 0.0621 µM)	0.2 (≈ 0.497 µM)	0.1 (≈ 0.248 µM)	0.05 (≈ 0.124 µM)	0.05 (≈ 0.124 µM)	1.6 (≈ 3.98 µM)	0.1 (≈ 0.248 µM)	0.013 (≈ 0.0323 µM)	0.8 (≈ 1.99 µM)	5		ED50 (Streptococcus pyogenes [4]): 1 mg/kg

From ChEMBL document CHEMBL1126988, “Quinolone antibacterials containing the new 7-[3-(1-aminoethyl)-1- pyrrolidinyl] side chain: the effects of the 1-aminoethyl moiety and its stereochemical configurations on potency and in vivo efficacy” (J Med Chem, 1993)
